Measured values from ChEMBL document CHEMBL4513216, “Probing the Open Global Health Chemical Diversity Library for Multistage-Active Starting Points for Next-Generation Antimalarials” (ACS Infect Dis, 2020).

assay: Toxicity liver stage against HepG2, at 10uM; type: cell-based; set-up: test concentration 10 uM, cell line HepG2-A16-CD81EGFP; conditions: human, HepG2-A16-CD81EGFP cells; read-out: INHIBITION
Procedure, shortened: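 Uninfected HepG2-A16-CD81EGFP cells, 3 × 10^3 per well, 1536-well, plated on prespotted compound at 10 μM final, parasite-free screening media added to match infected plates; puromycin 10 μM positive, DMSO 0.5% negative; run in parallel with 48 h PbLuc assay at 37 °C, 5% CO2; viability by CellTiter-Glo luminescence, normalized to controls.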

Going from `COc1ccc(NC(=O)C2CC(=O)n3cnnc3S2)cc1` (stereo not given) to `O=C1CCc2cc(NC(=O)C3CCCN3c3nccs3)ccc2N1` (stereo not given), the cytotoxicity at 10 µM falls from 1.64% to -10.8%.

Compared with `COc1cc(NC(=O)c2nc3ccccc3n(C)c2=O)cc(OC)c1`, `COc1cc(OC)cc(C(=O)NCc2nn(C)c3c2COCC3)c1` is lower in cytotoxicity at 10 µM: 7.67% for the first, 6.17% for the second.

Going from `CC(C)C(=O)Nc1ccc2c(c1)ncn2CC(=O)NCCN(C)C` to `CC(C)C(=O)Nc1cccc(CNC(=O)CSCc2ccccn2)c1`, the cytotoxicity at 10 µM rises from -9.1% to 9.65%.

Going from `COc1ccc2nnc(CCC(=O)Nc3nc(C)c(C)s3)n2n1` to `CS(=O)(=O)c1nnc(NC(=O)CCc2ccc(Cl)s2)[nH]1`, the cytotoxicity at 10 µM rises from -3.18% to 6.13%.

First: CN1CCc2c(C#N)c(NCc3ccccc3)n3cnnc3c2C1
Second: Cc1nc(NCc2scnc2-c2ccccc2)cc(C2CCNCC2)n1
The cytotoxicity at 10 µM of the first is higher: 3.93% for the first, 1.69% for the second.

Going from `CC(C)NC(=O)N1CCN(C(=O)N(C)C)CC2(CC(=O)N(C)C2)C1` (stereo not given) to `CC(=O)N1CCN(C(=O)NC(C)Cn2ccnc2)CC1` (stereo not given), the cytotoxicity at 10 µM rises from -17.8% to -1.05%.

Compared with `CCCNC(=O)c1nn(CC)cc1Cl`, `CCn1cc(CN2CCC(CNC(C)=O)CC2)cc1C#N` is lower in cytotoxicity at 10 µM: 6.11% for the first, -6.21% for the second.

Going from `CCn1cc(NC(=O)CN2C(=O)CC(C)(C)c3ccccc32)cn1` to `CN(C)CCn1c(=O)oc2ccc(NC(=O)CSc3ccccc3)cc21`, the cytotoxicity at 10 µM falls from -1.7% to -3.51%.

First: O=C(CC1CCCC1)N1CCC(c2noc(-c3ccccn3)n2)CC1
Second: CN(CCc1ccccn1)C1CCCN(Cc2noc(C3CC3)n2)C1 (stereo not given)
The cytotoxicity at 10 µM of the first is lower: 5.05% for the first, 11.6% for the second.

Going from `Cc1nc(CN2CCCC(c3nccs3)C2)cs1` (stereo not given) to `CCn1ccnc1C1CCN(Cc2cccc(C)n2)CC1`, the cytotoxicity at 10 µM falls from 2.3% to -7.93%.

Going from `O=C(NC1CC1)c1cc(C2CC2)nc2onc(C3CCNCC3)c12` to `CC(C)Cc1nc(CN2CCC(NC(=O)c3cccs3)CC2)no1`, the cytotoxicity at 10 µM falls from 7.16% to -2.56%.

Going from `Cc1ccc(S(=O)(=O)Nc2ccc(C)c(C(=O)O)c2)s1` to `Cc1cc(S(=O)(=O)NC(=O)CCc2cncc(F)c2)c(C)s1`, the cytotoxicity at 10 µM falls from -1.51% to -1.99%.

Going from `O=C(c1cc[nH]n1)N1CCc2cc(Br)sc2C1` to `CCCc1cc(C(=O)N2CCCN(c3cccnn3)CC2)[nH]n1`, the cytotoxicity at 10 µM falls from 7.01% to -1.16%.

Compared with `COc1ccc(C2(C(=O)NC3CCc4nccn4C3)CCCC2)cc1` (stereo not given), `Cc1ccc(C(=O)N(CC2CCCO2)c2ccncc2)o1` (stereo not given) is lower in cytotoxicity at 10 µM: 4.48% for the first, -3.08% for the second.

Going from `CCOc1ccccc1CN(C)C(C)c1nc(-c2cccnc2)no1` (stereo not given) to `Cc1ccccc1-n1nc(C)c(CN(C)C(C)Cc2ccccn2)c1C` (stereo not given), the cytotoxicity at 10 µM falls from 7.84% to 0.58%.

Compared with `CC(C)N1CCC(NC(=O)NCc2cccnc2)C1` (stereo not given), `Cc1ccc(C)c(OC(C)C(=O)NCc2cccnc2)c1` (stereo not given) is lower in cytotoxicity at 10 µM: 7.67% for the first, 2.13% for the second.

First: CN(CCCOc1ccccc1)S(=O)(=O)c1cnn(C)c1
Second: COCC1CN(S(=O)(=O)c2ccccc2)Cc2ncnn2C1 (stereo not given)
The cytotoxicity at 10 µM of the first is higher: -6.7% for the first, -117% for the second.

Going from `NC(=O)NC(=O)C(c1ccccc1)N1CCN(Cc2ccccc2)CC1` (stereo not given) to `CC(C)(C)C(NCC(=O)N1CCNC(=O)C1)c1ccccc1` (stereo not given), the cytotoxicity at 10 µM falls from -5.68% to -10.7%.

Going from `COCCNC(=O)CCNc1cc(C)nc(-c2ccncc2)n1` to `Cc1ccc(C)c(OC(C)C(=O)NCCNc2cccnc2)c1` (stereo not given), the cytotoxicity at 10 µM rises from -1.26% to 1.32%.

First: Cc1cc(CN2CCN(C(=O)C3(C#N)CCCCC3)CC2)on1
Second: CCn1ccnc1CN1CCCN(C(=O)c2cc(Cl)c[nH]2)CC1
The cytotoxicity at 10 µM of the first is higher: 4.81% for the first, -9.6% for the second.

First: CCC1CCC(N(Cc2cc(=O)n(C)c(=O)n2C)C2CC2)CC1 (stereo not given)
Second: CN(C)CC(=O)N1Cc2nnn(C)c2C(COCC2CC2)C1 (stereo not given)
The cytotoxicity at 10 µM of the first is higher: 22.6% for the first, -99.4% for the second.

First: COC(C)c1nc(CN2CCCNCC2)cs1 (stereo not given)
Second: CCc1nn(C)c(Cl)c1CN1CCN(c2nc(C(N)=O)cs2)CC1
The cytotoxicity at 10 µM of the first is lower: -3.78% for the first, 8.81% for the second.

Going from `CCc1nc(CN2CCCC(N(C)Cc3cnc(C)cn3)C2)no1` (stereo not given) to `CCc1nc(CN(C)C2CCN(CC(=O)N(C)C)C2)no1` (stereo not given), the cytotoxicity at 10 µM falls from -5.66% to -16.7%.

Compared with `N#Cc1ccc(CNc2cccc(C(=O)N3CCOCC3)c2)cc1`, `Cc1cc(C(=O)N2CCC(c3nccn3Cc3ccncc3)CC2)no1` is lower in cytotoxicity at 10 µM: -4.34% for the first, -15.7% for the second.

Going from `CCCOc1cc(C)ccc1NC(=O)N(C)C` to `CCOCCn1c(=O)[nH]c2cc(C(=O)N(C)Cc3cnn(C)c3)ccc21`, the cytotoxicity at 10 µM rises from -4.59% to 2.81%.

First: CC(=O)N(Cc1ccsc1)c1ccccc1
Second: O=C(Nc1ccccc1OCc1ccccn1)NC1CCOCC1
The cytotoxicity at 10 µM of the first is lower: -1.74% for the first, 6.78% for the second.

Going from `COCCS(=O)(=O)NC(C)c1ccccc1Cl` (stereo not given) to `CC(O)CN1CCC(CNCc2cccc(Cl)c2)CC1` (stereo not given), the cytotoxicity at 10 µM falls from 5.53% to -23.8%.

Compared with `COc1c(CNCc2cccnc2OC2CCCC2)c(C)nn1C`, `CCOc1ccc2[nH]c(=O)c(CN3CCCCC3C)cc2c1` (stereo not given) is higher in cytotoxicity at 10 µM: -2.01% for the first, -0.895% for the second.

Compared with `CSCc1cc(F)ccc1CNCc1ccncc1`, `Cc1ccc(NC2CCN(C(=O)CCc3ccncc3)CC2)nn1` is lower in cytotoxicity at 10 µM: -7.53% for the first, -9.43% for the second.

First: CC(=O)N(C)c1nc(Cn2nnnc2C(C)(C)C)cs1
Second: CN(CCC(N)=O)Cc1cc(Br)cs1
The cytotoxicity at 10 µM of the first is higher: 6.56% for the first, -0.711% for the second.

Compared with `CCOCCN1CCN(CC(O)c2ccc(C(F)(F)F)cc2)CC1` (stereo not given), `CCOCC(O)CN1CCN(C(=O)c2ccc(C)nc2)CC1` (stereo not given) is higher in cytotoxicity at 10 µM: -16.6% for the first, 0.661% for the second.

Going from `CNC(=O)c1c(C)cccc1NCc1nnc(C2CC2)o1` to `Cc1nnc(NC(=O)NCc2cc(F)cc(F)c2)s1`, the cytotoxicity at 10 µM falls from 2.41% to -6.07%.

Compared with `COC(=O)c1cc(C)nc(N2CCN(Cc3ccn(C(C)C)c3)CC2)n1`, `Cc1cc(C)n(CC(C)NC2CCN(Cc3cccc(O)c3)CC2)n1` (stereo not given) is lower in cytotoxicity at 10 µM: 9.77% for the first, -2.01% for the second.

Compared with `CC(C)c1nnc2sc(CC3CN(C(C)C)CCO3)nn12` (stereo not given), `c1csc(-c2nc(CN3CCOC(Cn4cncn4)C3)co2)c1` (stereo not given) is higher in cytotoxicity at 10 µM: -13.8% for the first, -11.8% for the second.

First: CCc1n[nH]c(SCC(=O)N2CCc3[nH]nc(C4CCC4)c3C2)n1
Second: O=C(CCc1ccncc1)N1CCCC(n2cccn2)C1 (stereo not given)
The cytotoxicity at 10 µM of the first is lower: -12.1% for the first, -5.57% for the second.

Compared with `Cc1cc(Cn2cc(C(C)Cc3ccc4c(c3)OCO4)nn2)n[nH]1` (stereo not given), `COCC1CN(Cc2ccoc2)Cc2nn(C)cc21` (stereo not given) is lower in cytotoxicity at 10 µM: 5.92% for the first, -81.7% for the second.

Compared with `COCc1ncc(CN2C[C@@H](C(=O)O)[C@H](C(C)C)C2)cn1`, `CSCCC(O)C(=O)N(C)Cc1cnn(-c2ccc(F)cc2)c1` (stereo not given) is lower in cytotoxicity at 10 µM: -2.97% for the first, -5.36% for the second.

Compared with `Cc1cc(C)c2[nH]c(C(=O)NCCN3CCOC3=O)c(C)c2c1`, `Cc1ccoc1C(=O)N1CCCC(CNS(C)(=O)=O)C1` (stereo not given) is lower in cytotoxicity at 10 µM: -0.2% for the first, -23.4% for the second.

First: CSc1ccc(-c2nc(CN3C[C@@H](C)NC[C@@H]3C)c(C)o2)cc1
Second: Cc1cnc2c(S(=O)(=O)NCC3CCN(C4CC4)C3)cccc2c1 (stereo not given)
The cytotoxicity at 10 µM of the first is higher: -3.06% for the first, -6.36% for the second.

Going from `CCNC(=O)[C@@H]1C[C@H](N)CN1C(=O)c1c[nH]c2ccccc12` to `CCNC(=O)Nc1ccc2c(ccn2CC(=O)N(CC)CC)c1`, the cytotoxicity at 10 µM rises from -8.34% to -0.421%.

Compared with `CC1(C)CN(CCC(=O)NCc2cccc(Cl)c2)CC[C@]1(C)O`, `CS(=O)(=O)NC1CCN(C(=O)NCCc2ccccc2F)CC1` is lower in cytotoxicity at 10 µM: -3.45% for the first, -3.83% for the second.

First: COc1cccc(CN2CC3(CCNCC3)CCC2=O)c1OC
Second: c1cncc(COC[C@@H]2CCC[C@@]23CNCCO3)c1
The cytotoxicity at 10 µM of the first is higher: 6.39% for the first, -106% for the second.

With `CCc1nc(CNCC2CCCN2c2cc(NC)ncn2)cs1` (stereo not given) the cytotoxicity at 10 µM was -9.11%.
